The results in this text go back to publication PMC11265520 (RSC Advances, 2024).

Like-named read-outs stand apart in the source and are kept apart here. Some results are limits rather than exact numbers.

The test system of one series is Capan-1. The series can be described thus: Antiproliferative assay, Capan-1. Type of series: cell-based. Particulars: Homo sapiens, CAPAN-1, read-out: IC50 Capan-1.
In the next series the target is hCA I (Homo sapiens, UniProt P00915). Description: Stopped flow CO2 hydrase assay, hCA I. The series is classed as biochemical.
Chain of hCA I (P00915 whole entry): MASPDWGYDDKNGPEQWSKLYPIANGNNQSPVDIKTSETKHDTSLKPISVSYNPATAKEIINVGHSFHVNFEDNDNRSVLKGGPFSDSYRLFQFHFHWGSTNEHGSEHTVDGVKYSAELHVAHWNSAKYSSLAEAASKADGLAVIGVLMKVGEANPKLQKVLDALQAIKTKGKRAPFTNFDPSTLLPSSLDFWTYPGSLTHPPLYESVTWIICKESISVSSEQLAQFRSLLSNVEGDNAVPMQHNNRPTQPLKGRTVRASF
The test system of the next series is K562. Description: Antiproliferative assay, K562. Type of series: cell-based. The settings on record: Homo sapiens, K562, read-out: IC50 K562.
The test system of the next series is Z138. The series can be described thus: Antiproliferative assay, Z138. Particulars: Homo sapiens, Z-138, read-out: IC50 Z138. The series is classed as cell-based.
For series [1], the system named is breast cancer cells MCF-7. Description: MTT antiproliferative assay, MCF-7 under normoxia and hypoxia. The series is classed as cell-based, human. The settings on record: for IC50: Homo sapiens; for HCR, hypoxic cytotoxicity ratio: IC50(N)/IC50(H): MCF-7; for antiproliferative activity, in words: MCF-7, Table 3. Put shortly:
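MTT assay on MCF-7 cells grown in high-glucose DMEM with 10% FBS, penicillin and streptomycin at 37 °C and 5% CO2. Cells were seeded at 40 000 per well, and test compound (10 mM DMSO stock) was added after 24 h; controls got solvent. Cells were kept under normoxia (21% O2) or hypoxia (1% O2). IC50 is mean ± S.D. of 3 experiments; HCR = IC50(N)/IC50(H).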
For orientation: Formazan colour is commonly taken as a measure of viable cells.

A further series concerns the target hCA IX (Homo sapiens, UniProt Q16790). The series can be described thus: biochemical. The series is classed as biochemical.
The subject of the next series is HCT-116. Description: Antiproliferative assay, HCT-116. Type of series: cell-based. Particulars: Homo sapiens, HCT-116, read-out: IC50 HCT-116.
For the next series, the target named is hCA II (Homo sapiens, UniProt P00918). The series can be described thus: Stopped flow CO2 hydrase assay, hCA II. The series is classed as biochemical.
Another series has as its system HL-60. The series can be described thus: Antiproliferative assay, HL-60. Type of series: cell-based. Particulars: Homo sapiens, HL-60, read-out: IC50 HL-60.
A further series deals with DND-41. Description: Antiproliferative assay, DND-41. The series is classed as cell-based. Particulars: Homo sapiens, DND41, read-out: IC50 DND-41.
The subject of another series is LN229. Description: Antiproliferative assay, LN229. The settings on record: Homo sapiens, LN-229, read-out: IC50 LN229. The series is classed as cell-based.
A further series relates to NCI-H1975. Description: Antiproliferative assay, NCI-H1975. The series is classed as cell-based. The settings on record: Homo sapiens, NCI-H1975, read-out: IC50 NCI-H1975.
The target of a further series is hCA XII (Homo sapiens, UniProt O43570). Description: Stopped flow CO2 hydrase assay, hCA XII. The series is classed as biochemical.
Chain of hCA XII (O43570 25-354): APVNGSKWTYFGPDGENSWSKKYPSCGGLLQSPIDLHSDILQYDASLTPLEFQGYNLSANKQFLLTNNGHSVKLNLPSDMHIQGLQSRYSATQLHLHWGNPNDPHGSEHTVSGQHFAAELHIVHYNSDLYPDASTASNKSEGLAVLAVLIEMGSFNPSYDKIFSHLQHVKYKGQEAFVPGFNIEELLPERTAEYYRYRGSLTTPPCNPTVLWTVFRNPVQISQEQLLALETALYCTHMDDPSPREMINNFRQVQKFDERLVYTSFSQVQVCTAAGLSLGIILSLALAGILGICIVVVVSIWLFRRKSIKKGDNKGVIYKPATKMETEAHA
The subject of series [2] is panel of tumor cell lines. Description: Antiproliferative activity over the panel of tumor cell lines. The series is classed as cell-based, human.

By IC50 is commonly meant the point on the concentration scale where inhibition reaches its midpoint. The term Ki denotes the dissociation constant of the complex between target and ligand, obtained from inhibition or displacement.

In the case of `N#Cc1c(-c2ccccc2)[n+]([O-])c2cc(S(N)(=O)=O)ccc2[n+]1[O-]` [Compound 7a, 3-Phenyl-6-sulfamoylquinoxaline-2-carbonitrile 1,4-dioxide], the IC50 came out at 7.5 ± 0.4 µM with Capan-1; 10.8 ± 0.5 µM with K562; 8.7 ± 0.4 µM in the series on Z138; 0.9 ± 0.3 µM in [1] (MCF7, read-out: IC50 H); 3.5 ± 0.2 µM in series [1] (MCF7, read-out: IC50 N); 47.9 ± 2.3 µM in the series on HCT-116. Further, the IC50 was found to be 2.3 ± 0.1 µM in the series on HL-60, 0.8 ± 0.05 µM in the series on DND-41, 38.8 ± 1.9 µM in the series with LN229 and 19.9 ± 0.9 µM with NCI-H1975. Besides, the Ki at hCA I was found to be 0.0491 ± 0.003 µM; at hCA IX, 2.4 ± 0.096 µM; at hCA II it was 0.0027 ± 0.0002 µM; at hCA XII it was 0.089 ± 0.007 µM. Also, the “HCR, hypoxic cytotoxicity ratio: IC50(N)/IC50(H)” value (from here on “HCR, hypoxic cytotoxicity ratio”) in [1] is reported as 3.9.

`N#Cc1c(-c2ccc(Cl)cc2)[n+]([O-])c2cc(S(N)(=O)=O)ccc2[n+]1[O-]` [Compound 7b, 3-(4-Chlorophenyl)-6-sulfamoylquinoxaline-2-carbonitrile 1,4-dioxide]: the concentration for half-maximal inhibition (IC50) worked out at 1.8 ± 0.1 µM with Capan-1; 29.7 ± 1.5 µM in the series on K562; 2.5 ± 0.2 µM with Z138; 0.8 ± 0.2 µM in [1] (MCF7, read-out: IC50 H); 1.8 ± 0.2 µM in series [1] (MCF7, read-out: IC50 N); 34.3 ± 1.7 µM in the series with HCT-116. Also, the IC50 came out at 2 ± 0.1 µM with HL-60, 5.4 ± 0.3 µM in the series on DND-41, 24 ± 1.2 µM in the series on LN229 and 13.9 ± 0.7 µM in the series on NCI-H1975. Moreover, the Ki on hCA I came out at 0.0537 ± 0.0015 µM; on hCA IX it was 0.429 ± 0.021 µM; at hCA II, 0.0051 ± 0.0003 µM; at hCA XII it was 0.178 ± 0.009 µM. Besides, the “HCR, hypoxic cytotoxicity ratio” value in series [1] was 2.2. The “enhancement of cytotoxicity compared to unsubstituted analogue 7a” value in [2] (all tested cell lines except DND-41) lay within 1.2 to 6.8 times.

With `N#Cc1c(-c2ccco2)[n+]([O-])c2cc(S(N)(=O)=O)ccc2[n+]1[O-]` [Compound 7c, 3-(Furan-2-yl)-6-sulfamoylquinoxaline-2-carbonitrile 1,4-dioxide], the IC50 with Capan-1 is over 100 µM; with K562, over 100 µM; in the series on Z138, over 100 µM; in series [1] (MCF7, read-out: IC50 H), over 25 µM; in series [1] (MCF7, read-out: IC50 N), over 25 µM; in the series on HCT-116 it was over 100 µM. In addition, the IC50 in the series with HL-60, with DND-41, in the series with LN229 and in the series with NCI-H1975 was over 100 µM in each case. Moreover, the inhibition constant Ki on hCA I is 0.038 ± 0.0011 µM; at hCA IX, over 10 µM; at hCA II it was 0.0044 ± 0.0002 µM; on hCA XII, over 10 µM. In addition, the “antiproliferative activity, in words” value in series [1] is listed as “complete loss of activity”. For the same compound, the “activity against CA IX, in words” value at hCA IX was “complete loss of activity”. Further, the “activity against CA XII, in words” value on hCA XII was “inactive”.

On to `N#Cc1c(-c2cccs2)[n+]([O-])c2cc(S(N)(=O)=O)ccc2[n+]1[O-]` [Compound 7d, 6-Sulfamoyl-3-(thiophen-2-yl)quinoxaline-2-carbonitrile 1,4-dioxide], for which the IC50 is over 100 µM in the series with Capan-1; over 100 µM in the series with K562; over 100 µM in the series on Z138; over 25 µM in series [1] (MCF7, read-out: IC50 H); over 25 µM in series [1] (MCF7, read-out: IC50 N); over 100 µM with HCT-116. Besides, the half-inhibitory concentration (IC50) with HL-60 was 72.4 ± 3.6 µM; in the series with DND-41, 44.8 ± 2.2 µM; in the series on LN229, 98.8 ± 4.9 µM; in the series on NCI-H1975 it was over 100 µM. Also, the inhibitory constant (Ki) at hCA I (read-out: Ki hCA I, mean from three experiments, stopped flow CO2 hydrase assay) is 0.0417 ± 0.002 µM; on hCA IX (read-out: Ki hCA IX, mean from three experiments, stopped flow CO2 hydrase assay) it was over 10 µM; on hCA II (read-out: Ki hCA II, mean from three experiments, stopped flow CO2 hydrase assay), 0.0042 ± 0.0001 µM. The “antiproliferative activity, in words” value in [1] was “complete loss of activity”. In addition, the “activity against CA IX, in words” value at hCA IX is “complete loss of activity”.

In the case of `CCOC(=O)c1c(-c2ccccc2)[n+]([O-])c2cc(S(N)(=O)=O)ccc2[n+]1[O-]` [Compound 7e, 2-(Ethoxycarbonyl)-3-phenyl-6-sulfamoylquinoxaline 1,4-dioxide], the IC50 in the series with Capan-1 was 6 ± 0.3 µM; with K562 it was 52.6 ± 2.1 µM; with Z138, 15.3 ± 0.8 µM; in series [1] (MCF7, read-out: IC50 H), 0.9 ± 0.06 µM; in series [1] (MCF7, read-out: IC50 N) it was 4 ± 0.6 µM; in the series on HCT-116 it was over 100 µM. Besides, the IC50 in the series on HL-60 stood at 52.7 ± 2.6 µM; with DND-41, 28.2 ± 1.4 µM; in the series on LN229 it was 87 ± 4.3 µM; in the series with NCI-H1975 it was 47.4 ± 2.3 µM. Besides, the Ki at hCA I stood at 0.0424 ± 0.0019 µM; at hCA IX, 0.257 ± 0.014 µM; on hCA II, 0.0054 ± 0.0003 µM; at hCA XII, 0.252 ± 0.014 µM. For the same compound, in series [1], the “HCR, hypoxic cytotoxicity ratio” value is recorded as 4.7.

Regarding `N#Cc1c(-c2ccccc2)[n+]([O-])c2ccc(S(N)(=O)=O)cc2[n+]1[O-]` [Compound 8a, 3-Phenyl-7-sulfamoylquinoxaline-2-carbonitrile 1,4-dioxide], the inhibition constant (Ki) was 0.0607 ± 0.0026 µM on hCA I, over 10 µM at hCA IX, 0.0044 ± 0.0001 µM at hCA II and 0.111 ± 0.0097 µM at hCA XII. Moreover, the IC50 amounted to 1.3 ± 0.3 µM in series [1] (MCF7, read-out: IC50 H) and 4.8 ± 0.2 µM in series [1] (MCF7, read-out: IC50 N). The “HCR, hypoxic cytotoxicity ratio” value in series [1] was found to be 3.7.

With `N#Cc1c(-c2ccc(Cl)cc2)[n+]([O-])c2ccc(S(N)(=O)=O)cc2[n+]1[O-]` [Compound 8b, 3-(4-Chlorophenyl)-7-sulfamoylquinoxaline-2-carbonitrile 1,4-dioxide], the inhibitory constant (Ki) was 0.0403 ± 0.0031 µM on hCA I, over 10 µM at hCA IX, 0.005 ± 0.0004 µM at hCA II and 0.133 ± 0.012 µM at hCA XII.

Turning to `CC(=O)c1c(C)[n+]([O-])c2ccc(S(N)(=O)=O)cc2[n+]1[O-]` [Compound 8g, 2-Acetyl-3-methyl-7-sulfamoylquinoxaline 1,4-dioxide], the half-maximal inhibitory concentration (IC50) in [1] (MCF7, read-out: IC50 H) worked out at 2.8 ± 0.4 µM; in series [1] (MCF7, read-out: IC50 N) it was 11.7 ± 1.2 µM. Moreover, in series [1], the “HCR, hypoxic cytotoxicity ratio” value amounted to 4.2.

As for `COc1cccc2c1C(=O)c1c(O)c3c(c(O)c1C2=O)C[C@@](O)(C(=O)CO)C[C@@H]3O[C@H]1C[C@H](N)[C@H](O)[C@H](C)O1` [DOXO, doxorubicin, reference compound], the IC50 in series [1] (MCF7, read-out: IC50 H) turned out to be 0.4 ± 0.03 µM; in [1] (MCF7, read-out: IC50 N), 0.3 ± 0.03 µM. For the same compound, the “HCR, hypoxic cytotoxicity ratio” value in [1] is 0.7.

In the case of `COc1cc([C@@H]2c3cc4c(cc3[C@@H](O[C@@H]3O[C@@H]5CO[C@@H](C)O[C@H]5[C@H](O)[C@H]3O)[C@H]3COC(=O)[C@H]23)OCO4)cc(OC)c1O` [Etoposide, etoposide, reference compound], the half-maximal inhibitory concentration (IC50) was 0.13 ± 0.01 µM with Capan-1; 1.2 ± 0.06 µM with K562; 0.3 ± 0.02 µM with Z138; 2.3 ± 0.1 µM in the series on HCT-116; 0.7 ± 0.04 µM in the series on HL-60; 0.29 ± 0.01 µM with DND-41. Further, the IC50 with LN229 was 1.7 ± 0.1 µM; in [2] (Homo sapiens, read-out: IC50 range over the tested tumor cell lines), 0.13 to 2.3 µM; with NCI-H1975, 1.1 ± 0.1 µM.

Take `Nc1n[n+]([O-])c2ccccc2[n+]1[O-]` [TPZ, Tirapazamine, reference compound]: the IC50 in series [1] (MCF7, read-out: IC50 H) was determined as 4.5 ± 1.1 µM; in series [1] (MCF7, read-out: IC50 N) it was 24.2 ± 3.3 µM. Besides, the “HCR, hypoxic cytotoxicity ratio” value in [1] was 5.4.
